From ChEMBL document CHEMBL4402582, “Garcinoic Acid Is a Natural and Selective Agonist of Pregnane X Receptor” (J Med Chem, 2020)
Calls of active or inactive are those of the source. No cut-off for these calls is given here.

Legend:
[1] = target: T1, Nuclear receptor subfamily 1 group I member 2 (Homo sapiens, UniProt O75469); assay: Agonist activity at His-tagged PXR-LBD/SRC-1p (unknown origin) expressed in Escherichia coli BL21(DE3) by coactivator recruitment based Alpha-screen assay; conditions: read-out: EC50
T1 sequence (O75469 whole entry): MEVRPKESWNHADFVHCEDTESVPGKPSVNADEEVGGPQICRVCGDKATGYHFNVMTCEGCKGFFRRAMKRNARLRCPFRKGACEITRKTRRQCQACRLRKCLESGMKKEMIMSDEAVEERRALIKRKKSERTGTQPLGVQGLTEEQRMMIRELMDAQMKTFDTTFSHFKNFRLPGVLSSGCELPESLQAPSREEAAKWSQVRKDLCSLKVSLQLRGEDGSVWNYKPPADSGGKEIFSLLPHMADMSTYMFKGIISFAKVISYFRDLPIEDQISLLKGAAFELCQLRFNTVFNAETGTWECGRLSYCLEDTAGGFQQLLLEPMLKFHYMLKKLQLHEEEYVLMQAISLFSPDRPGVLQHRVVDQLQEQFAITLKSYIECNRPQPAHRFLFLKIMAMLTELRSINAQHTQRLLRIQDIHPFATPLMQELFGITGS

[2] = target: T2, Oxysterols receptor LXR-beta (Homo sapiens) (UniProt P55055); assay: Agonist activity at LXR-beta (unknown origin) at 10 uM by coactivator recruitment based Alpha-screen assay
T2 sequence (whole entry): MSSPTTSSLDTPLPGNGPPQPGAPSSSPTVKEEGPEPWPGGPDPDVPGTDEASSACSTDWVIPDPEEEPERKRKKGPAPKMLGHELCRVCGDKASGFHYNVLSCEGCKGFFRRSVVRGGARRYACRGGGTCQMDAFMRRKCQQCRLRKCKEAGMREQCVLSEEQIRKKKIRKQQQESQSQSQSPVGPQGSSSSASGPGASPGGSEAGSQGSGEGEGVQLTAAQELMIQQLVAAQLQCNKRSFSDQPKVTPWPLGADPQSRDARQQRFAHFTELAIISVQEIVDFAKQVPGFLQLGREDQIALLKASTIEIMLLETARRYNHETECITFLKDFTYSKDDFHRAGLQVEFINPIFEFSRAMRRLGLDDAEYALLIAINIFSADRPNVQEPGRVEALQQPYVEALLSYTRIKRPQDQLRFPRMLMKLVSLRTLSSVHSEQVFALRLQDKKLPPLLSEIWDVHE

[3] = target: T1, Nuclear receptor subfamily 1 group I member 2; assay: Agonist activity at PXR in human HepG2 cells transfected with PXR siRNA at 10 to 50 uM incubated for 24 hrs; assay type: cell-based; conditions: hepg2, 24 h
Procedure, shortened: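 HepG2 cells reverse-transfected with PXR siRNA using lipofectamine RNAiMAX; after 24 h silencing, treated with compound for a further 24 h. PXR and CYP3A4 transcription responses measured.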

[4] = target: T1, Nuclear receptor subfamily 1 group I member 2; assay: Agonist activity at PXR in human HepG2 cells assessed as increase in MDR1 mRNA expression at 1 to 50 uM incubated for 24 hrs; assay type: cell-based; conditions: hepg2, 24 h
Procedure, shortened: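 HepG2 cells exposed to 1–50 μM. MDR1 mRNA measured after RNA extraction and cDNA synthesis.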

[5] = target: T1, Nuclear receptor subfamily 1 group I member 2; assay: Agonist activity at PXR in human HepaRG cells assessed as reversion of PXR antagonist sulforaphane-induced suppression of CYP3A4 expression at 10 uM incubated for 24 hrs by immunoblot analysis; assay type: cell-based
[6] = target: T1, Nuclear receptor subfamily 1 group I member 2; assay: Agonist activity at PXR in human HepG2 cells assessed as stimulation of CYP450-mediated alpha-tocopherol metabolites efflux at 25 uM; assay type: cell-based; conditions: hepg2, 25 µM
[7] = target: T1, Nuclear receptor subfamily 1 group I member 2; assay: Agonist activity at PXR in human HT29 cells assessed as increase in PXR protein expression at 1 to 25 uM incubated for 24 hrs by immunoblot analysis; assay type: cell-based
[8] = target: T1, Nuclear receptor subfamily 1 group I member 2; assay: Agonist activity at PXR in human HT29 cells assessed as increase in CYP3A4 protein expression at 1 to 25 uM incubated for 24 hrs by immunoblot analysis; assay type: cell-based
[9] = target: T1, Nuclear receptor subfamily 1 group I member 2; assay: Agonist activity at PXR in human HT29-MTX cells assessed as increase in CYP3A4 protein expression at 1 to 25 uM incubated for 24 hrs by immunoblot analysis; assay type: cell-based
[10] = Toxicity in C57BL/6 mouse assessed as mortality at 50 mg dosed as oral gavage as single bolus and measured after 24 hrs relative to control; assay type: organism-based; conditions: in vivo, read-out: Activity
Procedure, shortened: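 Male C57BL/6 wild-type mice aged 6–7 weeks, 3 per group. Single bolus by oral gavage in an olive-oil vehicle, with vehicle-only controls and dose groups of 5, 10, 25, 50 and 100 mg. Animals were checked 24 h after dosing by gross appearance and behaviour, then killed, and liver and main organs were examined post-mortem.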

[11] = Toxicity in C57BL/6 mouse assessed as effect on animal behavior at <=25 mg dosed as oral gavage as single bolus and measured after 24 hrs relative to control; assay type: organism-based; conditions: in vivo
Procedure, shortened: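 Male C57BL/6 mice, 6–7 weeks old, three per group. Single oral gavage bolus of 5, 10, 25, 50 or 100 mg in olive oil vehicle. Observed at 24 h for mortality, gross appearance and behavior, then post-mortem examination of liver and main organs.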

Mus musculus [12] = assay: Induction of PXR mRNA expression in C57BL/6 mouse liver at 5 to 25 mg dosed as oral gavage as single bolus and measured after 24 hrs relative to control; assay type: functional, organism-based
Procedure, shortened: (§1)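 Male C57BL/6 mice, 6–7 weeks old, three per group. Single oral gavage bolus of 5, 10 or 25 mg in olive oil vehicle; vehicle-only controls. Killed at 24 h. Tissue PXR mRNA measured; PXR, CYP3A11 and MDR1 protein measured by immunoblot.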

Mus musculus [13] = assay: Induction of PXR-dependent CYP3A11 protein expression in C57BL/6 mouse intestine at 5 to 25 mg dosed as oral gavage as single bolus and measured after 24 hrs relative to control; assay type: functional, organism-based; procedure, shortened: as §1
Mus musculus [14] = assay: Induction of PXR protein expression in C57BL/6 mouse hepatic parenchyma assessed as induction of localization of PXR protein at sinusoidal endothelial cells at 5 to 25 mg dosed as oral gavage as single bolus and measured after 24 hrs by IHC analysis relative to control; assay type: functional, organism-based
Procedure, shortened: (§2)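 Male C57BL/6 mice, 6–7 weeks old, three per group. Single oral gavage bolus (5–25 mg) in olive oil; vehicle controls; killed at 24 h. Liver and gut formalin-fixed, paraffin-embedded; 4 μm sections stained with H&E. PXR IHC with polyclonal antibody at 1:200 on an automated stainer with polymer detection.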

Mus musculus [15] = assay: Induction of PXR protein expression in C57BL/6 mouse intestine assessed as induction of localization of PXR protein at brush border of enterocytes at 10 mg dosed as oral gavage as single bolus and measured after 24 hrs by IHC analysis relative to control; assay type: functional, organism-based; procedure, shortened: as §2
[16] = target: T1, Nuclear receptor subfamily 1 group I member 2; assay: Agonist activity at PXR in human HepG2 cells assessed as increase in CYP3A4 mRNA expression at 1 to 25 uM incubated for 24 hrs; conditions: hepg2, 24 h

Compound: C/C(=C\CC/C(C)=C/CC[C@]1(C)CCc2cc(O)cc(C)c2O1)CC/C=C(\C)C(=O)O
- EC50 [1]: 1300 nM
- Activity [2]: inactive
- Activity [3]: Not Active
- Activity [4]: Dose-dependent effect
- Activity [5]: Active
- Activity [6]: Active
- Activity [7]: Active
- Activity [8]: Active
- Activity [9]: Active
- mortality at 24 h [10]: 33%
- Activity [11]: Non-Toxic
- Activity (Mus musculus [12]): Dose-dependent effect
- Activity (Mus musculus [13]): Active
- Activity (Mus musculus [14]): Active
- Activity (Mus musculus [15]): Active
- Activity [16]: Dose-dependent effect
